{"data": "Assay results pooled from the literature", "note": "Compare with care: the assays were run in different laboratories."}
{"Structure (SMILES)": "[NH2][Pt]([NH2])([Cl])[Cl]", "cell line": "SW1573", "assay": "cell growth or viability, SRB", "endpoint": "GI50", "result": "2.7 µM"}
{"Structure (SMILES)": "O=C(O[C@@H]1COC(=O)c2cc(O)c(O)c(O)c2-c2c(cc(O)c(O)c2O)C(=O)O[C@H]1[C@@H]1OC(=O)c2cc(O)c(O)c(O)c2-c2c(O)c(O)c(O)c3c2C(=O)O[C@H]1[C@@H]3O)c1cc(O)c(O)c(O)c1", "cell line": "SIM-A9", "assay": "NO release, inhibitor, Griess", "setting": "10.7 µM, LPS-stimulated", "endpoint": "inhibition", "result": "52%"}
{"Structure (SMILES)": "[NH2][Pt]([NH2])([Cl])[Cl]", "cell line": "NCI-H1573", "assay": "cell growth or viability, MTT", "setting": "48 h", "endpoint": "IC50", "result": "75.8 µM"}
{"Structure (SMILES)": "CCCCCCCCCCCCCCCCCCOc1ccc(CC(=O)OCCC[N+](C)(C)C)cc1", "cell line": "NCI-H23", "assay": "cell growth or viability, SRB", "setting": "10 µM", "endpoint": "inhibition", "result": "18.9%"}
{"Structure (SMILES)": "COc1cccc2c1C(=O)c1c(O)c3c(c(O)c1C2=O)C[C@@](O)(C(=O)CO)C[C@@H]3O[C@H]1C[C@H](N)[C@H](O)[C@H](C)O1", "cell line": "CHP-212", "assay": "cell growth or viability, SRB", "setting": "3.333 µM", "endpoint": "viability", "result": "2.6%"}
{"Structure (SMILES)": "COc1ccc2/c(=N/c3ccccc3NC(=O)[C@H](C)N)cc(-c3ccc4c(c3)OCCO4)oc2c1", "cell line": "MOLM-13", "assay": "cell growth or viability, CCK-8", "setting": "1 µM", "endpoint": "inhibition", "result": "6.88%"}
{"Structure (SMILES)": "COC(=O)[C@H]1[C@@H](O)[C@@]2(O)c3c(OC)cc(O[C@@H]4O[C@@H]([C@H](O)CO)CO[C@H]4OC)cc3O[C@@]2(c2ccc(OC)cc2)[C@@H]1c1ccccc1", "cell line": "C6661", "assay": "cell growth or viability, MTS", "setting": "24 h", "endpoint": "IC50", "result": "0.068 µM"}
{"Structure (SMILES)": "N#CSCCCCOc1ccc2c(-c3ccccc3)cc(=O)oc2c1", "cell line": "SW1573", "assay": "cell growth or viability, SRB", "endpoint": "GI50", "result": "25 µM"}
{"Structure (SMILES)": "Oc1cccc(-c2nc(N3CCOCC3)c3oc4ncccc4c3n2)c1", "cell line": "MOLM-13", "assay": "cell growth or viability, CCK-8", "setting": "1 µM", "endpoint": "inhibition", "result": "14.3%"}
{"Structure (SMILES)": "O=c1[nH]cc(F)c(=O)[nH]1", "cell line": "Bel-7402", "assay": "cell growth or viability, MTT", "setting": "48 h", "endpoint": "IC50", "result": "15.8 µM"}
{"Structure (SMILES)": "COc1ccc2/c(=N/c3ccccc3NC(=O)[C@@H](N)CO)cc(-c3ccc4c(c3)OCCO4)oc2c1", "cell line": "MOLM-13", "assay": "cell growth or viability, CCK-8", "setting": "1 µM", "endpoint": "inhibition", "result": "3.26%"}
{"Structure (SMILES)": "CCCCCCCCCCCCCCCCCCOc1ccc(CC(=O)OCC[N+](CC)(CC)CC)cc1", "cell line": "NCI-H23", "assay": "cell growth or viability, SRB", "setting": "10 µM", "endpoint": "inhibition", "result": "39.5%"}
{"Structure (SMILES)": "COc1ncnc(C2CC2)c1-c1ncc2cnn(Cc3ccc(-c4nc(C(F)(F)F)cn4C(C)C)cc3)c2n1", "cell line": "CHP-212", "assay": "cell growth or viability, SRB", "setting": "25 µM", "endpoint": "viability", "result": "76.7%"}
{"Structure (SMILES)": "N[C@@H](CO)C(=O)Nc1ccccc1/N=c1\\cc(-c2ccc3c(c2)OCO3)oc2ccccc12", "cell line": "MOLM-13", "assay": "cell growth or viability, CCK-8", "setting": "1 µM", "endpoint": "inhibition", "result": "8.02%"}
{"Structure (SMILES)": "O=C(C[C@@H](C(F)F)n1ccc(F)n1)N1CCC(O)(Cn2cnc3c(cnn3-c3ccc(F)cc3)c2=O)CC1", "cell line": "CHP-212", "assay": "cell growth or viability, SRB", "setting": "27.43 nM", "endpoint": "viability", "result": "72.4%"}
{"Structure (SMILES)": "CCCCCCCCCCCCCCCCCCOc1cccc(CC(=O)OCC[N+]2(C)CCCCC2)c1", "cell line": "NCI-H23", "assay": "cell growth or viability, SRB", "setting": "10 µM", "endpoint": "inhibition", "result": "16.1%"}
{"Structure (SMILES)": "Nc1nc2ccc(-c3c/c(=N\\c4ccccc4NC(=O)CCN4CCOCC4)c4ccccc4o3)cc2o1", "cell line": "MOLM-13", "assay": "cell growth or viability, CCK-8", "setting": "1 µM", "endpoint": "inhibition", "result": "0.92%"}
{"Structure (SMILES)": "CC(C)C[C@H](NC(=O)[C@H](Cc1ccccc1)NC(=O)c1cnccn1)B(O)O", "cell line": "CHP-212", "assay": "cell growth or viability, SRB", "setting": "41.15 nM", "endpoint": "viability", "result": "90.7%"}
{"Structure (SMILES)": "C[C@@H]1COCCN1c1cc(C2([S@](C)(=N)=O)CC2)nc(-c2cc[nH]c3nccc2-3)n1", "cell line": "CT26", "assay": "cell growth or viability, ATP luminescence", "setting": "24 h", "endpoint": "IC50", "result": "27.6 µM"}
{"Structure (SMILES)": "Nc1ccccc1/N=c1\\cc(-c2ccc3c(c2)OCO3)oc2ccccc12", "cell line": "MOLM-13", "assay": "cell growth or viability, CCK-8", "setting": "1 µM", "endpoint": "inhibition", "result": "5.39%"}
{"Structure (SMILES)": "CCCCCCCCCCCCCCCCCCOc1ccc(CC(=O)OCC[N+](C)(C)C)cc1", "cell line": "NCI-H23", "assay": "cell growth or viability, SRB", "setting": "10 µM", "endpoint": "inhibition", "result": "6.67%"}
